Source: ChEMBL document CHEMBL4680253, “Hybrids of MEK inhibitor and NO donor as multitarget antitumor drugs” (Eur J Med Chem, 2020)
The source made the active and inactive calls. The calls are words filed in the database; no cut-off is given here.

Assays:
MDA-MB-231 [1] = assay: Induction of apoptosis in human MDA-MB-231 cells assessed as late apoptotic cells at 10 uM incubated for 24 hrs by AnnexinV-FITC and propidium iodide staining based flow cytometry (reference value: 3.54%); format: functional
[2] = Antiproliferative activity against human A375 cells harboring BRAF V600E mutant assessed as inhibition of cell viability after 96 hrs by Celltiter-Glo assay; format: functional, cell-based, A375/R; settings: A-375, 96 h
MDA-MB-231 [3] = assay: Antiproliferative activity against human MDA-MB-231 cells harboring KRAS G13D/BRAF G464V mutant assessed as inhibition of cell viability after 96 hrs by Celltiter-Glo assay; format: functional, cell-based; settings: MDA-MB-231, 96 h
HCT-116 = assay: Antiproliferative activity against human HCT116 cells harboring KRAS G13D mutant assessed as inhibition of cell viability after 96 hrs by Celltiter-Glo assay; format: functional, cell-based; settings: HCT-116, 96 h
A549 = assay: Antiproliferative activity against human A549 cells harboring KRAS G12S mutant assessed as inhibition of cell viability after 96 hrs by Celltiter-Glo assay; format: functional, cell-based; settings: A549, 96 h
HL-60 = assay: Antiproliferative activity against human HL60 cells harboring NRAS […] mutant assessed as inhibition of cell viability after 96 hrs by Celltiter-Glo assay; format: functional, cell-based; settings: HL-60, 96 h
[4] = molecular target: T1, Dual specificity mitogen-activated protein kinase kinase; MEK1/2 (Homo sapiens) (UniProt P36507+Q02750); assay: Inhibition of MEK in human A549 cells assessed as reduction in MEK phosphorylation at 10 uM incubated for 2 hrs by Western blot analysis; format: cell-based
T1 sequence (P36507 whole entry, looked up): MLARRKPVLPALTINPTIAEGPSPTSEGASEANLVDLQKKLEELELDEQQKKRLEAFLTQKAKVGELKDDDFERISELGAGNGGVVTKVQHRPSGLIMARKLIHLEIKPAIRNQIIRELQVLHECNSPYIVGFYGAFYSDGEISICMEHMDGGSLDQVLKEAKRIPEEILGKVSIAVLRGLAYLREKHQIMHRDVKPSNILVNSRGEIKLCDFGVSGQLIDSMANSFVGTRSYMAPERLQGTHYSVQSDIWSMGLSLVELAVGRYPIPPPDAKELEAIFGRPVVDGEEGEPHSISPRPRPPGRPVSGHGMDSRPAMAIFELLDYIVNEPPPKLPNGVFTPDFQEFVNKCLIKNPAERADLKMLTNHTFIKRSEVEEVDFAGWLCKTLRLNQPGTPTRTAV
T1 sequence (Q02750 whole entry, looked up): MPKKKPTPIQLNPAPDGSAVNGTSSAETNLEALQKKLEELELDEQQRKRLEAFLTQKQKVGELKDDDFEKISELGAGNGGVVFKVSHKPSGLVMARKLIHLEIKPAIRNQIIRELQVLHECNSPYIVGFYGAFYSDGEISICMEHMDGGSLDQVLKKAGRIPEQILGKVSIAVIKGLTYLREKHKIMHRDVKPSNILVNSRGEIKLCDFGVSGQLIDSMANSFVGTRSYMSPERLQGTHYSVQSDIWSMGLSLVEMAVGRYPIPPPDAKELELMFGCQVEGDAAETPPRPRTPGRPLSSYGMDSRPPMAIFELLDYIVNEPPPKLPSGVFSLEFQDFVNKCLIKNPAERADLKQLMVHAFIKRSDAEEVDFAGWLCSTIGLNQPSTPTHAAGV
Procedure, shortened: (§1)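 A549 cells in RPMI-1640 with 10% FBS, treated 2 h. Cells lysed in RIPA with protease/phosphatase inhibitors on ice for 20 min. Equal protein run on 4-20% SDS-PAGE and blotted to PVDF. Membranes blocked in 5% milk, then probed overnight at 4 °C with rabbit mAbs to pMEK, MEK, pERK and ERK, followed by HRP secondary. GAPDH used as loading control.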

[5] = molecular target: T1, Dual specificity mitogen-activated protein kinase kinase; MEK1/2 (Homo sapiens); assay: Inhibition of MEK in human A549 cells assessed as reduction in ERK phosphorylation at 1 uM incubated for 2 hrs by Western blot analysis; format: cell-based; procedure, shortened: as §1
Vero = assay: Cytotoxicity against African green monkey Vero cells assessed as reduction in cell viability after 96 hrs by Celltiter-Glo assay; format: cell-based; settings: Chlorocebus sabaeus
Procedure, shortened: (§2)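 Cells kept at 37 °C in humidified 5% CO2 with 10% FBS; Vero in DMEM, HL7702 in RPMI-1640. Compounds added to plated cells and incubated 96 h at 37 °C. Viability read by CellTiter-Glo reagent added directly to the wells. IC50 fitted from the readings.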

L02 = assay: Cytotoxicity against human HL7702 cells assessed as reduction in cell viability after 96 hrs by Celltiter-Glo assay; format: cell-based; settings: L02, 96 h; procedure, shortened: as §2
MDA-MB-231 [6] = assay: Induction of apoptosis in human MDA-MB-231 cells assessed as viable cells at 1 uM incubated for 24 hrs by AnnexinV-FITC and propidium iodide staining based flow cytometry (reference value: 90.962%); format: functional; settings: read-out: Activity
MDA-MB-231 [7] = assay: Induction of apoptosis in human MDA-MB-231 cells assessed as early apoptotic cells at 1 uM incubated for 24 hrs by AnnexinV-FITC and propidium iodide staining based flow cytometry (reference value: 4.4%); format: functional
MDA-MB-231 [8] = assay: Induction of apoptosis in human MDA-MB-231 cells assessed as late apoptotic cells at 1 uM incubated for 24 hrs by AnnexinV-FITC and propidium iodide staining based flow cytometry (reference value: 3.54%); format: functional
MDA-MB-231 [9] = assay: Induction of apoptosis in human MDA-MB-231 cells assessed as necrotic cells at 1 uM incubated for 24 hrs by AnnexinV-FITC and propidium iodide staining based flow cytometry (reference value: 1.084%); format: functional
MDA-MB-231 [10] = assay: Induction of apoptosis in human MDA-MB-231 cells assessed as viable cells at 10 uM incubated for 24 hrs by AnnexinV-FITC and propidium iodide staining based flow cytometry (reference value: 90.962%); format: functional; settings: read-out: Activity
MDA-MB-231 [11] = assay: Induction of apoptosis in human MDA-MB-231 cells assessed as early apoptotic cells at 10 uM incubated for 24 hrs by AnnexinV-FITC and propidium iodide staining based flow cytometry (reference value: 4.4%); format: functional
MDA-MB-231 [12] = assay: Induction of apoptosis in human MDA-MB-231 cells assessed as necrotic cells at 10 uM incubated for 24 hrs by AnnexinV-FITC and propidium iodide staining based flow cytometry (reference value: 1.084%); format: functional
[13] = molecular target: T1, Dual specificity mitogen-activated protein kinase kinase; MEK1/2 (Homo sapiens); assay: Inhibition of MEK in human MDA-MB-231 cells assessed as reduction in MEK phosphorylation at 10 uM incubated for 2 hrs by Western blot analysis; format: cell-based
Procedure, shortened: (§3)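 MDA-MB-231 in RPMI-1640 with 10% FBS. Dose series at 1, 3 and 10 µM for 2 h or 24 h; time course at 1 µM or 10 µM over several time points. RIPA lysates with protease/phosphatase inhibitors, equal protein on 4-20% SDS-PAGE, PVDF transfer, 5% milk block. Probed overnight at 4 °C for pMEK, MEK, pERK and ERK, then HRP secondary.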

[14] = molecular target: T1, Dual specificity mitogen-activated protein kinase kinase; MEK1/2 (Homo sapiens); assay: Inhibition of MEK in human MDA-MB-231 cells assessed as reduction in ERK phosphorylation at 10 uM incubated for 2 hrs by Western blot analysis; format: cell-based; procedure, shortened: as §3
[15] = molecular target: T1, Dual specificity mitogen-activated protein kinase kinase; MEK1/2 (Homo sapiens); assay: Inhibition of MEK in human MDA-MB-231 cells assessed as reduction in MEK phosphorylation at 10 uM incubated for 4 hrs by Western blot analysis; format: cell-based; procedure, shortened: as §3
[16] = molecular target: T1, Dual specificity mitogen-activated protein kinase kinase; MEK1/2 (Homo sapiens); assay: Inhibition of MEK in human MDA-MB-231 cells assessed as reduction in ERK phosphorylation at 10 uM incubated for 4 hrs by Western blot analysis; format: cell-based; procedure, shortened: as §3
[17] = molecular target: T1, Dual specificity mitogen-activated protein kinase kinase; MEK1/2 (Homo sapiens); assay: Inhibition of MEK in human A549 cells assessed as reduction in MEK phosphorylation incubated for 2 hrs by Western blot analysis; format: cell-based; settings: dose 1-10 µM; procedure, shortened: as §1
[18] = molecular target: T1, Dual specificity mitogen-activated protein kinase kinase; MEK1/2 (Homo sapiens); assay: Inhibition of MEK in human A549 cells assessed as reduction in ERK phosphorylation incubated for 2 hrs by Western blot analysis; format: cell-based; settings: dose 1-10 µM; procedure, shortened: as §1
[19] = molecular target: T1, Dual specificity mitogen-activated protein kinase kinase; MEK1/2 (Homo sapiens); assay: Inhibition of MEK in human A549 cells assessed as reduction in MEK phosphorylation by Western blot analysis; format: cell-based; settings: TDE = time-dependent effect; procedure, shortened: as §1
[20] = molecular target: T1, Dual specificity mitogen-activated protein kinase kinase; MEK1/2 (Homo sapiens); assay: Inhibition of MEK in human A549 cells assessed as reduction in ERK phosphorylation by Western blot analysis; format: cell-based; settings: TDE = time-dependent effect; procedure, shortened: as §1
[21] = molecular target: T1, Dual specificity mitogen-activated protein kinase kinase; MEK1/2 (Homo sapiens); assay: Inhibition of MEK in human MDA-MB-231 cells assessed as reduction in MEK phosphorylation at 1 to 10 uM incubated for 24 hrs by Western blot analysis; format: cell-based; settings: dose 1-10 µM; procedure, shortened: as §3
[22] = molecular target: T1, Dual specificity mitogen-activated protein kinase kinase; MEK1/2 (Homo sapiens); assay: Inhibition of MEK in human MDA-MB-231 cells assessed as reduction in ERK phosphorylation at 1 to 10 uM incubated for 24 hrs by Western blot analysis; format: cell-based; settings: dose 1-10 µM; procedure, shortened: as §3
[23] = Prodrug release in human HCT-116 cells assessed as increase in intracellular NO level at 100 uM measured after 2 hr by DAF-FM DA reagent based laser confocal scanning microscopy; settings: hct-116, 2 h

CNS(=O)(=O)Nc1cccc(Cc2c(C)c3ccc(OCCOc4no[n+]([O-])c4S(=O)(=O)c4ccccc4)cc3oc2=O)c1F
Activity (MDA-MB-231 [1]): 5.11% | IC50 [2]: 0.33 µM | IC50 (MDA-MB-231 [3]): 0.093 µM | IC50 (HCT-116): 0.67 µM | IC50 (A549): 1.1 µM | IC50 (HL-60): 0.53 µM | inhibition [4]: Active | inhibition [5]: Active | IC50 (Vero): 4.34 µM | IC50 (L02): 2.78 µM | viability at 1 µM (MDA-MB-231 [6]): 68% | Activity (MDA-MB-231 [7]): 20.2% | Activity (MDA-MB-231 [8]): 8.15% | Activity (MDA-MB-231 [9]): 3.613% | viability at 10 µM (MDA-MB-231 [10]): 57.2% | Activity (MDA-MB-231 [11]): 22.9% | Activity (MDA-MB-231 [12]): 14.737% | inhibition [13]: Active | inhibition [14]: Active | inhibition [15]: 100% | inhibition [16]: 100% | inhibition [17]: Dose-dependent effect | inhibition [18]: Dose-dependent effect | inhibition [19]: Tde | inhibition [20]: Tde | inhibition [21]: Active | inhibition [22]: Active | Drug metabolism [23]: Metabolite_Detected
